Data as given in ChEMBL document CHEMBL5705889, “Novel mutant-selective EGFR kinase inhibitors against EGFR T790M” (Nature, 2009).
The source made the active and inactive calls. No cut-off for these calls is given here.

What was measured:
[1] = Half-life in mouse at 1 mg/kg, iv administered as single dose; format: ADME, organism-based; conditions: in vivo
[2] = test system: Mus musculus; test: In vivo antitumor activity in transgenic mouse harboring EGFR Del19/T790M mutant assessed as tumor regression at 25 mg/kg, administered via gavage for 2 weeks; format: functional, organism-based
Procedure, shortened: (§1)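 Inducible bitransgenic mice carrying EGFR T790M/L858R or exon19 deletion-T790M were dosed by daily gavage at 25mg/kg. The vehicle was 10% 1-methyl-2-pyrrolidinone:90% PEG-300, and the control group received vehicle alone. Tumor response was followed by MRI scanning.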

[3] = molecular target: RAC-alpha serine/threonine-protein kinase (Homo sapiens) (UniProt P31749); test: Inhibition of AKT phosphorylation in human NCI-H1975 cells at 0.01 to 1 uM incubated for 16 hrs by immunoblot analysis; format: cell-based; conditions: dose 0.01-1 µM
[4] = AUC(0 to infinity) in mouse at 1 mg/kg, iv administered as single dose; format: ADME, organism-based; conditions: in vivo
[5] = Drug concentration in mouse plasma at 1 mg/kg, iv administered as single dose and measured after 0.25 hrs; format: ADME, organism-based
[6] = Drug concentration in mouse plasma at 1 mg/kg, iv administered as single dose and measured after 1 hrs; format: ADME, organism-based
[7] = test system: BaF3; test: cells; format: functional, cell-based; conditions: Mus musculus, BaF3, 72 h
[8] = Toxicity in mouse harboring EGFR del E746_A750/T790M mutant assessed as effect on body weight at 25 mg/kg administered via gavage for 2 weeks; format: organism-based; conditions: in vivo, po, 336 h
Procedure, shortened: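 Inducible bitransgenic tumor mice gavaged daily, 25 mg/kg, vehicle NMP (10% 1-methyl-2-pyrrolidinone, 90% PEG-300), compared against vehicle-treated mice; weight, serum creatine and total white blood cell count monitored during the study.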

[9] = test system: PC-9; test: cells; format: functional, cell-based; conditions: Homo sapiens, PC-9, 72 h
[10] = test system: Mus musculus; test: Invivo antitumor activity in transgenic mouse harboring EGFR del19/T790M mutant assessed as decrease in cellularity at 25 mg/kg administered via gavage for 2 weeks by H&E staining based analysis; format: functional, organism-based
Procedure, shortened: (§2)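 EGFR-TL (L858R/T790M) or exon19 deletion-T790M (TD) inducible bitransgenic mice dosed by oral gavage daily at 25 mg/kg; vehicle 10% 1-methyl-2-pyrrolidinone:90% PEG-300. Tumors followed by MRI; lung histology by standard protocols.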

[11] = test system: BaF3; test: cells; format: functional, cell-based; conditions: Mus musculus, BaF3, 72 h; remark: listed apart in the source
[12] = Oral bioavailability in mouse at 10 mg/kg administered as single dose; format: ADME, organism-based; conditions: in vivo
[13] = molecular target: Tyrosine-protein kinase ITK/TSK (Homo sapiens, UniProt Q08881); test: Binding affinity to ITK (unknown origin) assessed as dissociation constant
[14] = test system: Mus musculus; test: In vivo inhibition of AKT phosphorylation in transgenic mouse harboring EGFR del E746_A750/T790M mutant at 2.5 to 25 mg/kg administered as two doses separated by 16 hours by immunoblot analysis; format: functional, organism-based; conditions: dose 2.5-25 mg/kg
[15] = test system: Calu-3; test: cells; format: functional, cell-based; conditions: Homo sapiens, Calu-3, 72 h
[16] = Volume of distribution at steady state in mouse at 1 mg/kg, iv administered as single dose; format: ADME, organism-based; conditions: in vivo, read-out: Vdss
[17] = cells; format: functional, cell-based; conditions: Homo sapiens, HCC827 Gefitinib-resistant (GR) cell, 72 h
[18] = test system: Mus musculus; test: Invivo antitumor activity in transgenic mouse harboring EGFR del19/T790M mutant assessed as reduction in small residual nodules in tumor at 25 mg/kg administered via gavage for 2 weeks by H&E staining based analysis; format: functional, organism-based; procedure, shortened: as §2
[19] = Drug concentration in mouse plasma at 1 mg/kg, iv administered as single dose and measured after 4 hrs; format: ADME, organism-based
[20] = C0 in mouse at 1 mg/kg, iv administered as single dose; format: ADME, organism-based; conditions: in vivo
[21] = Drug concentration in mouse plasma at 10 mg/kg, po administered as single dose and measured after 0.5 hrs; format: ADME, organism-based
[22] = AUC(0 to t) in mouse at 10 mg/kg, po administered as single dose; format: ADME, organism-based; conditions: in vivo
[23] = test system: Mus musculus; test: Invivo antitumor activity in transgenic mouse harboring EGFR del19/T790M mutant assessed as reduction in nodule remnants in tumor at 25 mg/kg administered via gavage for 2 weeks by H&E staining based analysis; format: functional, organism-based; procedure, shortened: as §2
[24] = Drug concentration in mouse plasma at 1 mg/kg, iv administered as single dose and measured after 0.5 hrs; format: ADME, organism-based
[25] = Half-life in mouse at 10 mg/kg, po administered as single dose; format: ADME, organism-based; conditions: in vivo
[26] = test system: HCC827; test: cells; format: functional, cell-based; conditions: Homo sapiens, HCC827, 72 h
[27] = molecular target: Epidermal growth factor receptor (Homo sapiens, UniProt P00533); test: Inhibition of EGFR phosphorylation in human PC9 Gefitinib-resistant (GR) cells at 0.01 to 1 uM incubated for 16 hrs by immunoblot analysis; format: cell-based; conditions: PC9 Gefitinib-resistant (GR) cell, dose 0.01-1 µM
[28] = molecular target: Cytoplasmic tyrosine-protein kinase BMX (Homo sapiens) (UniProt P51813); test: Binding affinity to BMX (unknown origin)
[29] = MRT in mouse at 1 mg/kg, iv administered as single dose; format: ADME, organism-based; conditions: in vivo
[30] = test system: Mus musculus; test: In vivo inhibition of ERK1/2 phosphorylation in transgenic mouse harboring EGFR L858R/T790M mutant at 2.5 to 25 mg/kg administered as two doses separated by 16 hours by immunoblot analysis; format: functional, organism-based; conditions: dose 2.5-25 mg/kg
Procedure, shortened: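 Transgenic mice gavaged with compound in 10% 1-methyl-2-pyrrolidinone:90% PEG-300 vehicle; phosphorylation assessed in tissue by immunoblotting per standard protocols.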

[31] = molecular target: Tyrosine-protein kinase JAK2 (Homo sapiens, UniProt O60674); test: Inhibition of TEL fused JAK2 (unknown origin) transformed in mouse BaF3 cells; format: cell-based
[32] = test system: NCI-H3255; test: Antiproliferative activity against human NCI-H3255 cells harboring EGFR L858R mutant assessed as inhibition of cell growth incubated for 72 hrs by MTS assay; format: functional, cell-based; conditions: NCI-H3255, 72 h
[33] = test system: Mus musculus; test: In vivo antitumor activity in transgenic mouse harboring EGFR L858R/T790M mutant assessed as tumor regression at 25 mg/kg, administered via gavage for 2 weeks; format: functional, organism-based; procedure, shortened: as §1
[34] = Cmax in mouse at 10 mg/kg, po administered as single dose; format: ADME, organism-based; conditions: in vivo
[35] = Clearance in mouse at 1 mg/kg, iv administered as single dose; format: ADME, organism-based; conditions: in vivo
[36] = test system: BaF3; test: cells; format: functional, cell-based; conditions: Mus musculus, BaF3, 72 h; remark: listed apart in the source
[37] = test system: BaF3; test: cells; format: functional, cell-based; conditions: Mus musculus, BaF3, 72 h; remark: listed apart in the source
[38] = molecular target: NUAK family SNF1-like kinase 1 (Homo sapiens, UniProt O60285); test: Binding affinity to ARK5 (unknown origin) assessed as dissociation constant
[39] = molecular target: Tyrosine-protein kinase Blk (Homo sapiens, UniProt P51451); test: Binding affinity to BLK (unknown origin) assessed as dissociation constant
Tyrosine-protein kinase Blk, sequence (P51451 whole entry): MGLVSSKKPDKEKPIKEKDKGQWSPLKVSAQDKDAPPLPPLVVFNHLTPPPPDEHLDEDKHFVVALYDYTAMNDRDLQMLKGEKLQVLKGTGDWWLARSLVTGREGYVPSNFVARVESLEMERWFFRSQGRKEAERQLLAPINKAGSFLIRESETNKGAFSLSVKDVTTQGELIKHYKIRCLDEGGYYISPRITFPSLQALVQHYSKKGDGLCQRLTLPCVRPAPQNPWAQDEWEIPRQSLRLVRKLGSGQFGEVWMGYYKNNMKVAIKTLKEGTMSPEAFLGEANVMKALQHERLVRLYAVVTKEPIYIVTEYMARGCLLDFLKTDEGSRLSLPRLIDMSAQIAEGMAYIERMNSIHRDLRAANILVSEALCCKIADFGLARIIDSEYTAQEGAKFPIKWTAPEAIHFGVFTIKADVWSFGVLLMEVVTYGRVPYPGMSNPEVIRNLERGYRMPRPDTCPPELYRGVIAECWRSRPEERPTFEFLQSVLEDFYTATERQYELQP

RAC-alpha serine/threonine-protein kinase (Homo sapiens), sequence (P31749 whole entry): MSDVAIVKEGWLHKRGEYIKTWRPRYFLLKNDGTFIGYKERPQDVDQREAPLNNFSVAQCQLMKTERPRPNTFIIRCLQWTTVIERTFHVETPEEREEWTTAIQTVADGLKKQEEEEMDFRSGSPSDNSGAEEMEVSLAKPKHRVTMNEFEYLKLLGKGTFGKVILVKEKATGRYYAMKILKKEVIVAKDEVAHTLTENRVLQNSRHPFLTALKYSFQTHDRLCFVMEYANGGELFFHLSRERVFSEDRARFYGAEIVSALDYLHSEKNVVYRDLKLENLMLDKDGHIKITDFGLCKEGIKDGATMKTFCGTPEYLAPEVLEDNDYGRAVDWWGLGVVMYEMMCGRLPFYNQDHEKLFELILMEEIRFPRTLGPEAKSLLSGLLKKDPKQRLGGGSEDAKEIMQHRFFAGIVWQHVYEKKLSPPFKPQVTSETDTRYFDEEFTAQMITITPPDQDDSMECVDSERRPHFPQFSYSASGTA
Tyrosine-protein kinase ITK/TSK, sequence (Q08881 whole entry): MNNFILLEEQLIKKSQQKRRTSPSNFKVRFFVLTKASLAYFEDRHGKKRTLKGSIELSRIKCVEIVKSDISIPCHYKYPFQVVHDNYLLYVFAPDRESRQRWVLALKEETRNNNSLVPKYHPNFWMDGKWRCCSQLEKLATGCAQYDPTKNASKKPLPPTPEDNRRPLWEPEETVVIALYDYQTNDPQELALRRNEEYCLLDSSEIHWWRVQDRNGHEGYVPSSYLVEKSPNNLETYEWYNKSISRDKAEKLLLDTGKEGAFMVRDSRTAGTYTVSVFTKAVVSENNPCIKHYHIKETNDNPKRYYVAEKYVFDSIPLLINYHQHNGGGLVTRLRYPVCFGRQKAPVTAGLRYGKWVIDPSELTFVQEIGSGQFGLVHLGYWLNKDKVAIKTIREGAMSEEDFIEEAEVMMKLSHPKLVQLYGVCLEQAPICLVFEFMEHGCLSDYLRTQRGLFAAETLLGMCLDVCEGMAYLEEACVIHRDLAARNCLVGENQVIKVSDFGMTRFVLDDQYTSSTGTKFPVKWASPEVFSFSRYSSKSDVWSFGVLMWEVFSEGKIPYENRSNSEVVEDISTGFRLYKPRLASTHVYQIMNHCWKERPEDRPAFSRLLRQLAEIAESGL
Tyrosine-protein kinase JAK2, sequence (O60674 whole entry, looked up, the tested form may be a part): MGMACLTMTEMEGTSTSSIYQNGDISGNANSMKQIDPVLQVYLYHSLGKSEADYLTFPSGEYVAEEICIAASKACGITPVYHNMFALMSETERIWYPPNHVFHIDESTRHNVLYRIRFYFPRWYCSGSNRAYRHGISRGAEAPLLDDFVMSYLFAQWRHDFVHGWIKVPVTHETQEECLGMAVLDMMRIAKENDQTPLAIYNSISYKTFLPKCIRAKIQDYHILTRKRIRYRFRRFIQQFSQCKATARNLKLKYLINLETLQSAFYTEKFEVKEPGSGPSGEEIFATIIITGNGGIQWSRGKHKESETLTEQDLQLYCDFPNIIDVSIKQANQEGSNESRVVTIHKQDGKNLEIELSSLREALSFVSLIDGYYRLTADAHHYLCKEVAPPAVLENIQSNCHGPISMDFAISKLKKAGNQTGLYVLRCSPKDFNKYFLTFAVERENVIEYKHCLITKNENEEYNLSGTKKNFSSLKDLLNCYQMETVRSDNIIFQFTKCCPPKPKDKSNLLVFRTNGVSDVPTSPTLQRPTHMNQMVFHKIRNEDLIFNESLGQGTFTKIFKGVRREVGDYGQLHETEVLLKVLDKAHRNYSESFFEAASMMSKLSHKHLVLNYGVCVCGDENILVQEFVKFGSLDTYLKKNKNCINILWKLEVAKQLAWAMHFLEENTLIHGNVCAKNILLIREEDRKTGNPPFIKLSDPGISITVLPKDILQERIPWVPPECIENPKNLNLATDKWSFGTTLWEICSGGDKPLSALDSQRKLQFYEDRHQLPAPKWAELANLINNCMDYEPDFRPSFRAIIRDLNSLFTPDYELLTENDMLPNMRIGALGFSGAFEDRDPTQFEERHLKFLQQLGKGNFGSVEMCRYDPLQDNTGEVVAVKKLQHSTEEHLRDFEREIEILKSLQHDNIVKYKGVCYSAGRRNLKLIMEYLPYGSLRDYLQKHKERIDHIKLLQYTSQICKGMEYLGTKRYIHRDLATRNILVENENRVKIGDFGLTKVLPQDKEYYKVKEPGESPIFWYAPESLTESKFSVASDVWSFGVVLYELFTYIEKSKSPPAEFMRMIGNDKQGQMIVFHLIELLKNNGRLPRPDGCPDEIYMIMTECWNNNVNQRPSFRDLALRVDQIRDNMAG
NUAK family SNF1-like kinase 1, sequence (O60285 whole entry): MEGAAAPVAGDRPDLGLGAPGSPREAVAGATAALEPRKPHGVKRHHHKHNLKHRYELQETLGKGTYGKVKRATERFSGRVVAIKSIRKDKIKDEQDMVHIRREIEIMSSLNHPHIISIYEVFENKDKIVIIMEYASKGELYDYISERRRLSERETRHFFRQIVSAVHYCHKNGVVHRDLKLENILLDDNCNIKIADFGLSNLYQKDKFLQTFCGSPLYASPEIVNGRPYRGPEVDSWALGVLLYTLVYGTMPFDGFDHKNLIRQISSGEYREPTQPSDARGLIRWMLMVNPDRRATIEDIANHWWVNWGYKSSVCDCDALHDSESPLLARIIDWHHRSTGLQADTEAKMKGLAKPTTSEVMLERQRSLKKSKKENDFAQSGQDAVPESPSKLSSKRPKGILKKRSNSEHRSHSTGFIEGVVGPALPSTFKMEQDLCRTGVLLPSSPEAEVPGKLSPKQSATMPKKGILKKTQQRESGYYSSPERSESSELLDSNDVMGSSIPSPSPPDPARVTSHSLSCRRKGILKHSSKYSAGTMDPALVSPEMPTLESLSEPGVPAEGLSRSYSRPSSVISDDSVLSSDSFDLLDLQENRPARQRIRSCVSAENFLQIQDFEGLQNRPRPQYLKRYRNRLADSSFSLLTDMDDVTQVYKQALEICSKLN
Cytoplasmic tyrosine-protein kinase BMX (Homo sapiens), sequence (P51813 whole entry): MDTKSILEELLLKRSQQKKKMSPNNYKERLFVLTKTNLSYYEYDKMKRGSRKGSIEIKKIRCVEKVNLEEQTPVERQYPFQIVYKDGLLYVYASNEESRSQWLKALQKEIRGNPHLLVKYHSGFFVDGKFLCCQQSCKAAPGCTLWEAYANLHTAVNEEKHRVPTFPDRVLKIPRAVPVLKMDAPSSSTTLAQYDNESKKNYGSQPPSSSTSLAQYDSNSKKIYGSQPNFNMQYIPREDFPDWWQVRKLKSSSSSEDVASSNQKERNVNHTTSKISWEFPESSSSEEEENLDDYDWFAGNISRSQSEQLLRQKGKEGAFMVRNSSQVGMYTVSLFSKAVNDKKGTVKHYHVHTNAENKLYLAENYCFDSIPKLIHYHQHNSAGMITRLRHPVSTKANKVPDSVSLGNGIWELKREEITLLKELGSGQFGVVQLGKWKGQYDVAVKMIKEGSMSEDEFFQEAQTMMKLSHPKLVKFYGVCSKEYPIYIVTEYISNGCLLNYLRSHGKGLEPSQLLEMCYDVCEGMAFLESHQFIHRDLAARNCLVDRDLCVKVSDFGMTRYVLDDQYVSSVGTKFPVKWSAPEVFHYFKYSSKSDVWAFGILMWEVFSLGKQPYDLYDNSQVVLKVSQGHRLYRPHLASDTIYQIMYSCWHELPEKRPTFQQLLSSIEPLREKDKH

C=CC(=O)Nc1cccc(Oc2nc(Nc3ccc(N4CCN(C)CC4)cc3OC)ncc2Cl)c1
half-life [1]: 1.76 h | Activity [2]: Active | inhibition [3]: Active | AUC(0-inf) [4]: 976 ng·h/mL | concentration at 0.25 h [5]: 627 ng/mL | concentration at 1 h [6]: 228 ng/mL | IC50 [7]: 2 nM | Activity [8]: Non-Toxic | IC50 [9]: 36 nM | Activity [10]: Active | IC50 [11]: 619 nM | bioavailability [12]: 24.5% | Kd [13]: 43 nM | inhibition [14]: Active | IC50 [15]: 1960 nM | Vd [16]: 1.54 L/kg | IC50 [17]: > 3300 nM | Activity [18]: Active | concentration at 4 h [19]: 49.1 ng/mL | C0 [20]: 1480 ng/mL | concentration at 0.5 h [21]: 397 ng/mL | AUC(0-t) [22]: 2390 ng·h/mL | Activity [23]: Active | concentration at 0.5 h [24]: 451 ng/mL | half-life [25]: 2.46 h | IC50 [26]: 5 nM | inhibition [27]: Active | Activity [28]: inactive | MRT [29]: 1.51 h | inhibition [30]: Active | IC50 [31]: 3760 nM | IC50 [32]: 89 nM | Activity [33]: Active | Cmax [34]: 429 ng/mL | clearance [35]: 17.1 mL/min/kg | IC50 [36]: > 3300 nM | IC50 [37]: 3 nM | Kd [38]: 91 nM | Kd [39]: 220 nM
